Test results published in ChEMBL document CHEMBL1124602, “Diethylstilbestrol-linked cytotoxic agents: synthesis and binding affinity for estrogen receptors” (J Med Chem, 1989).
Calls of active or inactive are those of the source. The rule behind the calls is not given here.

Molecular target: T1, Estrogen receptor (Rattus norvegicus) (UniProt P06211+Q62986)
Experiment: Relative binding affinity (RBA) for estrogen receptor of rat uterine cytosol compared to [3H]estradiol
Type: protein assay
Conditions: not given
Outline: (§1)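 Competitive binding: rat uterine cytosol incubated 30 min at 18 °C with 5 × 10⁻⁹ [³H]estradiol, alone or with increasing competitor (10⁻⁹ to 10⁻⁵ M). Unlabeled estradiol serves as the reference competitor for relative binding affinity.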

SMILES	relative binding affinity (RBA)
CC[C@@H](c1ccc(O)cc1)[C@H](CCCCOC(=O)NCCCl)c1ccc(O)cc1	1
CC[C@@H](c1ccc(O)cc1)[C@H](CCCCI)c1ccc(O)cc1	1.5
CC[C@@H](c1ccc(O)cc1)[C@H](CCCC(=O)N(CC)CC)c1ccc(O)cc1	1
CCOCCCC[C@H](c1ccc(O)cc1)[C@@H](CC)c1ccc(O)cc1	1.2
CC[C@@H](c1ccc(O)cc1)[C@H](CCCCOS(C)(=O)=O)c1ccc(O)cc1	1.8
CCCCCCCC[C@H](c1ccc(O)cc1)[C@@H](CC)c1ccc(O)cc1	0.2

Further lines, results first:

relative binding affinity (RBA)	SMILES
10	CCCC[C@H](c1ccc(O)cc1)[C@@H](CC)c1ccc(O)cc1
0.1	CC[C@@H](c1ccc(O)cc1)[C@H](CCCC(=O)O)c1ccc(O)cc1
0.3	CC[C@@H](c1ccc(O)cc1)[C@H](CCCC(=O)Oc1ccc(Cl)cc1)c1ccc(O)cc1
0.3	CC[C@@H](c1ccc(O)cc1)[C@H](CCCC(=O)Oc1c(Cl)c(Cl)c(Cl)c(Cl)c1Cl)c1ccc(O)cc1
3	CC[C@@H](c1ccc(O)cc1)[C@H](CCCCCl)c1ccc(O)cc1
1.5	CC[C@@H](c1ccc(O)cc1)[C@H](CCCCO)c1ccc(O)cc1

Molecular target: T1, Estrogen receptor (Rattus norvegicus)
Experiment: Relative binding affinity (RBA) for estrogen receptor in rat uterine cytosol compared to [3H]estradiol; No binding
Conditions: Uterus
Outline: as §1

relative binding affinity (RBA)	SMILES
inactive	CC[C@@H](c1ccc(O)cc1)[C@H](CCCN[C@H]1C[C@H](O[C@H]2C[C@](O)(C(C)=O)Cc3c(O)c4c(c(O)c32)C(=O)c2c(OC)cccc2C4=O)O[C@@H](C)[C@H]1O)c1ccc(O)cc1
